Source: PubChem (several laboratories)
ARFGAP1 inh = rat ARFGAP1 inhibition. inhibition, % at 16.5 µM. AID 651572. Q62848. actives 0.26% (n = 360,000). Arfgap1-stimulated ARF1 GTP hydrolysis, GDP FP detection;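 active means inhibition above a per-plate limit, mean inhibition of low control wells plus 3 SD, cut at about 25% in these data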
Target sequence (Q62848 1-136 limits assumed): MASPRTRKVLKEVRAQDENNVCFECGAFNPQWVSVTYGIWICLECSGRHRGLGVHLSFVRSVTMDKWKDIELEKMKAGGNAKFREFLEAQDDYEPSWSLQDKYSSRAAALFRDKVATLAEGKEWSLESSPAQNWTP
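Assay system: purified rat His6-Arfgap1 residues 1-136 (GAP domain); Reagent: human Δ17 ARF1 bound to GTP; Dosing: 16.5 µM single point, 1.26% DMSO; Times: GTP hydrolysis reaction 2 h at 25 °C; Signal: FP, GDP Alexa 633 tracer displaced from anti-GDP antibody, 620/688 nm; Measure: % inhibition from polarization.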
esBAF inh = blocks esBAF chromatin remodeling in mouse ES cells. reporter increase, % at 12.5 µM. actives 2% (n = 350,000). Bmi1-luciferase knock-in reporter, 24 h; 100% = twice the neutral-well signal; in the data active means activation above about 40%;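 further: a rise in the Bmi1 reporter signal indicates esBAF inhibition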
SMARCA2 activ = activators of SMARCA2 function; MG213 cells, MMTV-luciferase reporter, dexamethasone, overnight; activation, % at 9.1 µM; actives 1% (n = 370,000); in the data active means activation above about 7.8%
ASAP1 GAP inh = inhibitors of human ASAP1 ArfGAP activity; inhibition, % at 16.5 µM; ASAP1-stimulated ARF1 GTP hydrolysis, GDP FP detection; actives 0.19% (n = 360,000); in the data active means inhibition above about 25%
Target sequence (Q9ULH1 325-724 limits assumed): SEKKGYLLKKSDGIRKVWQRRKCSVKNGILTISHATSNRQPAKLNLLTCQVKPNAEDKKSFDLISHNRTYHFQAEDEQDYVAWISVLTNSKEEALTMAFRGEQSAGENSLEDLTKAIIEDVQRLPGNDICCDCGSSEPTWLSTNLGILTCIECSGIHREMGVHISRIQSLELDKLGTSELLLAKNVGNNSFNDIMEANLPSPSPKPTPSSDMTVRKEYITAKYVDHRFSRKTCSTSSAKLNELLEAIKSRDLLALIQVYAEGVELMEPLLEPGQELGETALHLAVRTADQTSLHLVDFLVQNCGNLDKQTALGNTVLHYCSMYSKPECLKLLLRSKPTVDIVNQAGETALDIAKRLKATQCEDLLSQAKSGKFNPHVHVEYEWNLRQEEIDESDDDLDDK
SMARCA2 conf = SMARCA2 activation, confirmation screen | MG213 cells, MMTV-luciferase with dexamethasone, luminescence, overnight; MG213 cells expressing E1A, Rb sequestered; DMSO wells 0%, reference activator 100% | actives 30% (n = 3,500) | activation, % at 9.1 µM | shares compounds with SMARCA2 activ;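 active means activation above its plate's cutoff, the mean activation of tested wells plus 3 SD, cut at about 7.9% in these data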
VP16 Luc act = counter-screen for SMARCA2 activators: GAL4-VP16 luciferase reporter activation. shares compounds with SMARCA2 activ. HEK293 GAL4-VP16 pG5luc reporter, luciferase luminescence; scaled: DMSO wells 0%, SAHA wells 100%. activation, % at 9.1 µM. actives 41% (n = 3,500). AID 686939;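 active means activation above the solvent-only control well mean plus 3 SD, averaged across control plates, cut at about 5.2% in these data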
Hits are given with their value. Sampled rows, rich in hits. Any-hit rate of the full collection: about 2.6%.

For CC(C)n1nnnc1C1c2ccccc2C(=O)N1CCc1ccccc1F (stereo not drawn) the results were ARFGAP1 inh inactive, SMARCA2 activ 8.8, ASAP1 GAP inh inactive, SMARCA2 conf inactive and VP16 Luc act 7.4.
For CNC(=O)c1cc2c(ccc3ccccc32)o1 the results were ARFGAP1 inh inactive, SMARCA2 activ 9.6, ASAP1 GAP inh inactive, SMARCA2 conf inactive and VP16 Luc act inactive.
For O=C(c1ccc(F)cc1)N1C[C@@H]2[C@H](c3ccccc31)[C@H](CO)N2Cc1ccc2c(c1)OCO2 the results were esBAF inh inactive.
CSc1nnc2c(n1)OC1(Nc3ccccc3-2)C(=O)Nc2ccccc21 (stereo not drawn) was read as ARFGAP1 inh inactive, SMARCA2 activ inactive and ASAP1 GAP inh inactive.
Screening O=C(O)[C@H]1[C@H](CO)[C@H]2Cn3c(ccc(C4=CCCCC4)c3=O)[C@H]2N1Cc1ccc2c(c1)OCO2 returned esBAF inh inactive.
`CCOc1cccc(C=Nc2cc(C)cc(C)c2O)c1O` gave ARFGAP1 inh inactive, esBAF inh inactive, SMARCA2 activ 11.6, ASAP1 GAP inh inactive, SMARCA2 conf inactive and VP16 Luc act inactive.
`CCC(=O)Nc1cc(C(=O)OCC(=O)c2ccc(Cl)cc2Cl)ccc1C` gave ARFGAP1 inh inactive, esBAF inh inactive, SMARCA2 activ inactive and ASAP1 GAP inh inactive.
`CCN(CC)CCNc1ncnc2c1sc1nc(N3CCCC3)c3c(c12)CC(C)(C)OC3` gave ARFGAP1 inh inactive, SMARCA2 activ 8.3, ASAP1 GAP inh inactive, SMARCA2 conf inactive and VP16 Luc act inactive.
O=C(N[C@@H]1CC[C@H](CCn2cc(-c3ccccc3)nn2)O[C@@H]1CO)c1ccccc1F was read as esBAF inh inactive.
`O=C(Nc1nc2c(s1)C(=O)CCC2)c1ccccc1` gave ARFGAP1 inh inactive, SMARCA2 activ 8.3, ASAP1 GAP inh inactive, SMARCA2 conf 9.7 and VP16 Luc act 12.0.
`COc1cc(/C=N/NC(=O)c2cc(-c3ccccc3)nc3ccccc23)ccc1O` gave ARFGAP1 inh inactive, esBAF inh inactive, SMARCA2 activ inactive and ASAP1 GAP inh inactive.
Cc1ccc([N+](=O)[O-])cc1S(=O)(=O)Nc1cccc(-c2ccc(N3CCCC3)nn2)c1 was read as ARFGAP1 inh inactive, esBAF inh inactive, SMARCA2 activ inactive and ASAP1 GAP inh inactive.
Screening COC(=O)CNC(=O)COC(=O)c1ccc(OC)c([N+](=O)[O-])c1 returned ARFGAP1 inh inactive, SMARCA2 activ 9.1, ASAP1 GAP inh inactive, SMARCA2 conf inactive and VP16 Luc act inactive.
Screening NC(=O)c1cccc(-c2noc(-c3ccccc3F)n2)c1 returned ARFGAP1 inh inactive, esBAF inh inactive, SMARCA2 activ inactive and ASAP1 GAP inh inactive.
Screening OCC(Cc1ccccc1)Nc1c2ccccc2nc2ccccc12 (stereo not drawn) returned ARFGAP1 inh inactive, SMARCA2 activ 9.8, ASAP1 GAP inh inactive, SMARCA2 conf inactive and VP16 Luc act inactive.
`CCOc1ccc(/C=C2/SC(=O)NC2=S)cc1` gave ARFGAP1 inh inactive, SMARCA2 activ inactive and ASAP1 GAP inh inactive.
`CC1=CC2=NC(=O)/C(=C\c3cc(C)n(-c4cccc(Cl)c4)c3C)C(=N)N2O1` gave ARFGAP1 inh inactive, SMARCA2 activ 9.1, ASAP1 GAP inh inactive, SMARCA2 conf inactive and VP16 Luc act inactive.
Screening Cc1ccc(/C=c2/sc3n(c2=O)CCCN=3)o1 returned ARFGAP1 inh inactive, esBAF inh 53, SMARCA2 activ 8.7, ASAP1 GAP inh inactive, SMARCA2 conf inactive and VP16 Luc act inactive.
S=c1[nH]nc(-c2ccc(Cl)cc2Cl)n1-c1ccccc1 was read as ARFGAP1 inh inactive, esBAF inh inconclusive, SMARCA2 activ 16.5, ASAP1 GAP inh inactive, SMARCA2 conf inactive and VP16 Luc act 6.4.
C[C@@H]1CN([C@H](C)CO)C(=O)Cc2cc(NC(=O)Cc3ccccc3)ccc2O[C@H]1CN(C)Cc1ccc(C(F)(F)F)cc1 was read as esBAF inh inactive.
COC1C(CO)OC(n2c3c(Cl)cccc3c3c4c(c5c6cccc(Cl)c6[nH]c5c32)C(=O)NC4=O)C(O)C1O (stereo not drawn) was read as ARFGAP1 inh inactive, SMARCA2 activ 10.1, ASAP1 GAP inh inactive, SMARCA2 conf 22.8 and VP16 Luc act inactive.
`CNC[C@H]1OCCCC[C@@H](C)Oc2ccc(NC(=O)Nc3ccc(F)cc3)cc2C(=O)N([C@H](C)CO)C[C@@H]1C` gave esBAF inh inactive.
For O=C1CSc2ccc(C(=O)NCCC3=CCCCC3)cc2N1 the results were ARFGAP1 inh inactive, esBAF inh 50.4, SMARCA2 activ 9.8, ASAP1 GAP inh inactive, SMARCA2 conf inactive and VP16 Luc act 6.8.
Screening CCOC(=O)c1ccc2[nH]c3c(c2c1)CCCC3 returned ARFGAP1 inh inactive, esBAF inh 66.0, SMARCA2 activ 12.6, ASAP1 GAP inh inactive, SMARCA2 conf inactive and VP16 Luc act 8.9.
Screening CN(C)c1ccc(NC(=O)c2ccc3nsnc3c2)cc1 returned ARFGAP1 inh inactive, esBAF inh inactive, SMARCA2 activ inactive and ASAP1 GAP inh inactive.
Cc1cc2nc(/C=C/c3cccnc3)[nH]c2cc1C was read as ARFGAP1 inh inactive, esBAF inh inactive, SMARCA2 activ 8.7, ASAP1 GAP inh inactive, SMARCA2 conf 16 and VP16 Luc act 27.
Cc1ccc(S(=O)(=O)Nc2cccc3c2O[C@@H](CN(C)C(=O)Nc2ccccc2)[C@@H](C)CN([C@@H](C)CO)C3=O)cc1 was read as esBAF inh inactive.
For O=c1cc(-c2ccc(O)cc2)oc2ccccc12 the results were ARFGAP1 inh inactive, esBAF inh 58, SMARCA2 activ 9.0, ASAP1 GAP inh inactive, SMARCA2 conf 12 and VP16 Luc act 9.0.
`CNc1nc(-c2ccc3c(c2)CCN3C(=O)c2cccc(F)c2)cs1` gave ARFGAP1 inh inactive, SMARCA2 activ inactive and ASAP1 GAP inh inactive.
For CCN(CC1CCCO1)C(=O)c1cc(COc2ccc(F)cc2F)on1 (stereo not drawn) the results were ARFGAP1 inh inactive, esBAF inh inactive, SMARCA2 activ inactive and ASAP1 GAP inh inactive.
`O=c1c2[nH]cnc2n(-c2ccc(F)cc2)c(=O)n1Cc1ccccc1` gave ARFGAP1 inh inactive, esBAF inh inactive, SMARCA2 activ inactive and ASAP1 GAP inh inactive.
O=[N+]([O-])c1cccc(-c2cn3ccccc3n2)c1 was read as ARFGAP1 inh inactive, esBAF inh inactive, SMARCA2 activ 12, ASAP1 GAP inh inactive, SMARCA2 conf 11 and VP16 Luc act inactive.
`Cc1ccc2nc(NC(=S)NC(=O)c3ccco3)sc2c1` gave ARFGAP1 inh inactive, SMARCA2 activ 17.0, ASAP1 GAP inh inactive, SMARCA2 conf 9.5 and VP16 Luc act 15.1.
